Bioassay records deposited in PubChem BioAssay by several laboratories.
Most compounds without a hit are left out; they make up all but 1.7% or so of the library.
Vif imaging: HIV Vif self-association inhibitors, primary screen, imaging, HEK293T, single point; HEK293T cells, Vif self-association by quenched fluorescence, 24 h; inhibition, % at 7.49 µM; 340,000 compounds, 0.35% hits; AID 602346, 2012; in the data active means inhibition above about 50%, passing the limit was not always enough; inconclusive means no clear call, values can overlap the other calls; inactive means below about 31%
T cell modulator: modulators of CD8 T cell-vesicle binding, primary screen, mouse 2C CD8+ T cells, flow cytometry | 2C CD8+ T cell-vesicle binding; active compounds read low | response (vesicle binding), % at 7 µM | 330,000 compounds, 0.068% hits;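 active means response, share of CD8 T cells binding vesicles, and their 90th percentile fluorescence all below set limits, cut at about 80% in these data, passing the limit was not always enough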;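 further: values below 100% mean blocked vesicle binding to the CD8+ T cells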
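Incubation: binding step 1.5 h, 37 °C, antibody labelling 20 min, ice; system: murine 2C transgenic CD8+ T lymphocytes; technique: cytometric PE anti-B7-1 and Alexa647 anti-CD8 signals after 1% paraformaldehyde fixation; also added: QL9-charged Drosophila Ld/ICAM-1/B7-1 vesicles; control set: naked versus QL9-loaded vesicles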
Myeloid diff MLP: induction of myeloid progenitor differentiation, primary screen, cell-based, flow cytometry, MLPCN library | ER-HoxA9 myeloid progenitors, lysozyme-GFP differentiation | calls only at 10 µM | 360,000 compounds, 1% hits;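 active means normalized GFP-positive differentiation at or above the plate's own cutoff, the solvent-only control mean plus 3 SD; inconclusive means no clear call, values can overlap the other calls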;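 further: cells exposed to compound for four days before flow analysis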
DSG3 Ab inh: inhibitors of pemphigus antibody binding to DSG3, primary screen, biochemical, bead-based, flow cytometry, scFv-GFP. Desmoglein-3 (Homo sapiens), P32926. DSG3-coupled beads, scFv-anti-DSG3-GFP binding; active compounds read low. binding (percent of control), % at 10 µM. 310,000 compounds, 0.48% hits. AID 588358, 2011;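 active means binding more than 3 SD below its plate's average and above zero; inconclusive means below that plate limit but binding exactly zero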;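 further: hits lower antibody fragment binding to DSG3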
Target sequence (P32926 whole entry, looked up, the tested form may be a part): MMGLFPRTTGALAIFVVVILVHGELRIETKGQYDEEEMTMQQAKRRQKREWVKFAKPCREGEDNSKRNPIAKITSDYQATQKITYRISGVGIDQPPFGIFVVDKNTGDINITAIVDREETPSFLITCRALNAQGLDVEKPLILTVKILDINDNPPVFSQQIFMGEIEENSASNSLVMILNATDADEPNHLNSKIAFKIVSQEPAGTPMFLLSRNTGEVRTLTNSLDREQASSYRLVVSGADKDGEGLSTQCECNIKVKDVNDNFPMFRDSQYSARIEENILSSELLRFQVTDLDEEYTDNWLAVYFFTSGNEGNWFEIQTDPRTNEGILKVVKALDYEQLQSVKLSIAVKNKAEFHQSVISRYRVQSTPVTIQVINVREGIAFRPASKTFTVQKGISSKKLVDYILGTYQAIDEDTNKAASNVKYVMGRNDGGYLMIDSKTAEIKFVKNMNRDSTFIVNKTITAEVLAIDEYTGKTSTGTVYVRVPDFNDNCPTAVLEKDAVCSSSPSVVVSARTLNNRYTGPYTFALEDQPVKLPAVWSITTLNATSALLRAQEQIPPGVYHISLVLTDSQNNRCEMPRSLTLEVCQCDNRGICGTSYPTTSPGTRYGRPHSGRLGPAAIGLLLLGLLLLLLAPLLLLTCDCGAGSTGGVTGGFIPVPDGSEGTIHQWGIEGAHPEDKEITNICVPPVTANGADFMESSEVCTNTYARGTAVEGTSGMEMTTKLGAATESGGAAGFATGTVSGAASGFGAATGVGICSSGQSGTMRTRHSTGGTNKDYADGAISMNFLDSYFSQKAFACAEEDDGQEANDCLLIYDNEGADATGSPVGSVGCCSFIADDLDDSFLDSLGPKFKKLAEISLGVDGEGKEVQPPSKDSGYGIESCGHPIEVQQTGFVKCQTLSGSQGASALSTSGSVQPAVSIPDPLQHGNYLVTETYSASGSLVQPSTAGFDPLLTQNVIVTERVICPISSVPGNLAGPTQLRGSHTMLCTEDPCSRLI
Numbers stand for hits; n = inactive; u = inconclusive; x = no result given; + = active, no number; ! = a repeat was not active.

SMILES	Vif imaging	T cell modulator	Myeloid diff MLP	DSG3 Ab inh
Cc1cccc(S(=O)(=O)NC(=O)C2(C)CCN2C(=O)Cc2ccc(Cl)cc2Cl)c1 (stereo unspecified)	x	x	n	x
Cc1cccc(NC(=O)C(C)SCc2nc3sc4c(c3c(=O)[nH]2)CCCC4)n1 (stereo unspecified)	x	n	+	n
O=C(COC(=O)/C=C/c1cccc(Cl)c1)Nc1c(F)cccc1F	n	n	n	-5.5
Cc1ccc(C)c(S(=O)(=O)N2CCN(C(=O)C3CCN(c4ncnc5sc(C)c(C)c45)CC3)CC2)c1	x	n	+	n
Cn1c(SCc2ccc(F)cc2)nnc1-c1cnccn1	n	n	n	76
CC1(S(=O)(=O)O)CC(=O)c2ccccc2C1=O (stereo unspecified)	174	n	n	n
CCCCNc1nc2sc3c(c2c(=O)n1-c1cccc(Cl)c1)CCN(C)C3	n	n	u	n
O=CC(O)C1OC(=O)C(O)C1O (stereo unspecified)	n	x	n	85.8
C[c-]1[c-](C)[c-](C)[c-](C)[c-]1C.[Fe].c1cc2nccc(N3CCCC3)[c-]2c1 (stereo unspecified)	n	n	n	80!
CC(C)(O)C#Cc1ccc(N2C(c3ccsc3)=Cc3ccc(F)cc3C2c2c[nH]c3ccc(C#N)cc23)cc1 (stereo unspecified)	x	x	+	x
O=C1O[C@H](CO)[C@@H](O)[C@H](O)[C@H]1O	n	x	n	n
CCCCCCCCCn1c2c(c(=N)c3c1CCC3)CCC2	n	n	x	n
CC12CCC3c4ccc(O)cc4CCC3C1CC(O)C2O (stereo unspecified)	n	n	n	45.6
O=c1c2ccccc2sn1-c1nccs1	n	x	n	28.4
Cn1c(=O)c2c(nc(NCc3ccco3)n2C)n(C)c1=O	x	n	n	n
COc1ccc(S(=O)(=O)N/N=C(/C)c2ccncc2)c(OC)c1	n	n	x	n
COc1cc(/C=C2\SC(=S)N(Nc3ccccc3)C2=O)ccc1O	n	n	n	n
N#CCCN(Cc1ccccc1)C(C(=O)NC1CCCCC1)C1CC1 (stereo unspecified)	x	x	n	x
CC(C)C[C@H]1CNC(=O)C(=O)N1CC1CCN(CC2CCC(C(C)(C)C)CC2)CC1 (stereo partly specified)	n	x	n	n
COc1cccc(CNC(=O)C2CCN(S(=O)(=O)c3ccc4c(c3)C(C)(C)C(=O)N4C)CC2)c1	n	x	n	x
CC(=O)Nc1cccc(NC(=O)CSc2ccc(C(F)(F)F)cc2[N+](=O)[O-])c1	n	n	n	84
CN(C)c1ccc(/C=C2\SC(=S)N(Nc3ncc(C(F)(F)F)cc3Cl)C2=O)cc1	x	n	+	x
Cc1c2ccccc2c(C)c2c1ccc1ccccc12	n	n	n	x
CCN(CC)S(=O)(=O)c1cccc(-c2nnc(SCCOc3ccc(Cl)cc3)o2)c1	n	n	n	-11
CCCCCOc1ccc(C(=O)CCC(=O)NNC(=O)c2ccncc2)cc1	n	x	n	n
SMILES	Vif imaging	T cell modulator	Myeloid diff MLP	DSG3 Ab inh
COc1cccc(OCCNC(=O)c2cccc(OC)c2)c1	n	n	n	n
Cc1ccc(/C=C2/NC(=O)N(Cc3ccccc3)C2=O)s1	x	n	n	n
CC(C)CC(=O)NC(=S)Nc1ccc(CN2CCOCC2)cc1	n	n	n	n
NS(=O)(=O)c1ccc(NC(=S)N2CCN(c3ccc(Cl)c(Cl)c3)CC2)cc1	n	n	n	53
NC(COCc1ccccc1)c1csc(NC(=O)Nc2cccc(C(F)(F)F)c2)n1 (stereo unspecified)	n	x	n	x
CCC(=O)N1CCCC(C(=O)NCc2ccc(C(C)C)cc2)CC1 (stereo unspecified)	n	x	n	x
COc1ccc(CNC(=O)COC(=O)c2cc(S(=O)(=O)N3CCOCC3)ccc2O)cc1OC	51	n	n	n
Cc1ccnc(SCC(=O)Nc2sc3c(c2C#N)CCCC3)n1	n	n	n	n
COc1cc(NC(=O)NCc2ccco2)ccc1-c1ccc(NC(=O)NCc2ccco2)cc1OC	90	x	n	n
Nc1ncnc2c1ncn2[C@@H]1O[C@H](CNS(=O)(=O)c2cc3ccccc3s2)[C@@H](O)[C@H]1O	n	x	n	n
CCOc1ccccc1NC(C)C(=O)NC(=O)NC1CCCCC1 (stereo unspecified)	n	n	n	x
COc1ccc(/C=C/C(=O)NC(=S)Nc2cc([N+](=O)[O-])ccc2O)cc1OC	n	n	n	85.3
Cc1ccc2nc(C(C)(C)C)c(Cc3cccc(Cl)c3)n2c1	x	x	n	x
O=c1c[n+]([O-])c2ccccc2n1OCc1c(F)cccc1F	n	n	+	n
N#Cc1c(SCC(=O)Nc2ccccc2)nsc1SCC(=O)Nc1ccccc1	n	n	n	67
Cc1noc(C)c1C(=O)N1CCC2(CC1)Oc1ccc(F)cc1C(=O)C21CC(c2ccc(Cl)cc2)=NO1 (stereo unspecified)	n	n	+	n
COc1ccccc1C(O)(C(=O)NN(C(=O)c1ccccc1)c1ccccc1C)c1cccs1 (stereo unspecified)	52	n	n	n
CN(CC(=O)Nc1ccc(F)cc1)C(=O)c1cc(-c2ccco2)nc2ccccc12	n	n	n	n
O=c1c[n+]([O-])c2ccccc2n1OCc1ccccn1	n	n	+	x
COc1cc2c3nnc(-c4ccc(F)cc4)c-3cn(Cc3cccc(F)c3)c2cc1OC	n	n	n	n
CC1(C(=O)NCc2ccc3c(c2)OCO3)CCN1C(=O)Cc1ccc(Cl)cc1Cl (stereo unspecified)	n	x	n	x
C=C1c2nc3ccccc3n2C=C(c2ccc(C)cc2)N1c1ccccc1	n	x	n	n
CC(=O)Nc1ccc(CC(=O)O)cc1	n	n	n	n
CCOC(=O)CC1(NC(=O)c2cc(COc3cccc(OC)c3)on2)CCCCC1	n	n	n	81
CC(C)=C[C@H]1C[C@H](C)[C@H]2CC[C@H](C)c3c(O)c(O[C@H]4OC[C@H](O)[C@@H](O)[C@@H]4O)c(C)c1c32	n	x	u	x
SMILES	Vif imaging	T cell modulator	Myeloid diff MLP	DSG3 Ab inh
FC(F)(F)c1ccccc1CN1CCN(C2CCCCCC2)CC1	n	n	n	n
COC(=O)c1ccc(N2C(c3cc(OC)cc(OC)c3)=Cc3ccc(-c4cccnc4)cc3C2CC(=O)C2CC2)cc1 (stereo unspecified)	x	x	n	x
Cc1cc(O)c(-c2cc(C(=O)NCc3ccc4c(c3)OCO4)[nH]n2)cc1C	n	n	+	82
COc1ccc(S(=O)(=O)NCC(=O)NCc2cc(=O)n(C)c(=O)n2C)cc1C	n	n	+	x
CNC(=O)CN(C)S(=O)(=O)c1ccc(F)cc1	n	n	n	79
O=C(COC(=O)/C=C/c1cccc(Cl)c1)Nc1ccccc1-c1ccccc1	x	n	x	x
COc1ccc2cc(-c3cc(C(=O)OCC(=O)NC4CCS(=O)(=O)C4)c4ccccc4n3)ccc2c1 (stereo unspecified)	52	n	n	4.6
C[C@@H]1CCCCO[C@@H](CN(C)C(=O)CCCN(C)C)[C@@H](C)CN([C@H](C)CO)C(=O)c2cc(N(C)C)ccc2O1	n	x	n	x
